Test results published in ChEMBL document CHEMBL1132154, “Novel partial agonists for the histamine H(3) receptor with high in vitro and in vivo activity” (J Med Chem, 1999).
pEC50, pKi: −log10 of the molar value.

Experiments:
[1] = target: Histamine H1 receptor (Cavia porcellus) (UniProt P31389); assay: Antagonist activity against histamine H1 receptor in guinea pig ileum; format: functional, tissue-based
Summary of the method: (§1)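 Isolated guinea pig tissues: H1 activity on ileum, H2 activity on spontaneously beating right atrium, by standard functional methods; each test at least in triplicate; exact type of interaction not determined in every case.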

Histamine H3 receptor [2] = target: T1, Histamine H3 receptor (Rattus norvegicus, UniProt Q9QYN8); assay: Antagonist activity against histamine H3 receptor on synaptosomes of rat cerebral cortex; format: functional, subcellular, Brain
T1 sequence (Q9QYN8 whole entry): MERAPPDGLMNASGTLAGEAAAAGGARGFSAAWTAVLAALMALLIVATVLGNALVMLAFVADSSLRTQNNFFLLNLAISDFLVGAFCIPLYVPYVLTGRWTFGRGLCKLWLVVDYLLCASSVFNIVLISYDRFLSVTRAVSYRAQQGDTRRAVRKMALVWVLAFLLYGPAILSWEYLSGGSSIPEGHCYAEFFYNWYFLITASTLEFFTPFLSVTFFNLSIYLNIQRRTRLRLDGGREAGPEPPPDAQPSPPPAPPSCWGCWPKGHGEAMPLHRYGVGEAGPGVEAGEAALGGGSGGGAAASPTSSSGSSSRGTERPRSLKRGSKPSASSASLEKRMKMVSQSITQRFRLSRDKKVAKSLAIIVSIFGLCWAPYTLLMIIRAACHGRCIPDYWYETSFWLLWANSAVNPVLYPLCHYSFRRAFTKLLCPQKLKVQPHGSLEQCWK
Summary of the method: (§2)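 Rat cerebral cortex synaptosomes; K+-evoked depolarization-induced [3H]histamine release measured for H3 agonist and antagonist activity; intrinsic activity derived from this preparation; at least triplicate.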

[3] = target: Histamine H3 receptor (Cavia porcellus) (UniProt Q9JI35); assay: Antagonist activity against histamine H3 receptor in guinea pig ileum; format: functional, tissue-based
Histamine H3 receptor (Cavia porcellus), sequence (Q9JI35 whole entry): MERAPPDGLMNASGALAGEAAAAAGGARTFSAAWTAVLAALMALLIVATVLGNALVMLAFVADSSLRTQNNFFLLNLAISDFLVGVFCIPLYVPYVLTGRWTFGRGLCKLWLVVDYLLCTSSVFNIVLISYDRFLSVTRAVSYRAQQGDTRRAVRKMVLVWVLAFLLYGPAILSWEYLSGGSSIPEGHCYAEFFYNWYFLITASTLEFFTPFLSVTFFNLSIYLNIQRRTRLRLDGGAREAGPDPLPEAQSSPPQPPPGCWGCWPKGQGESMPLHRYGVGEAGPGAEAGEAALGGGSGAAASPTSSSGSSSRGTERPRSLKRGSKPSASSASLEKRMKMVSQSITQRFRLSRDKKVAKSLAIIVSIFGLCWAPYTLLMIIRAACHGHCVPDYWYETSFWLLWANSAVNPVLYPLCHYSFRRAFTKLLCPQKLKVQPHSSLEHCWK
Summary of the method: (§3)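 Isolated guinea pig ileum segments, electrically evoked twitches; H3 antagonism from concentration-dependent inhibition of twitches by (R)-α-methylhistamine in presence of antagonist; agonist activity from concentration–response curves of the test compound in place of (R)-α-methylhistamine; each experiment at least in triplicate.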

Histamine H3 receptor [4] = target: T1, Histamine H3 receptor; assay: (§4) In vitro binding affinity against histamine H3 receptor from synaptosomes of rat cerebral cortex; format: subcellular, Brain
[5] = target: Histamine H2 receptor (Cavia porcellus) (UniProt P47747); assay: Antagonist activity against histamine H2 receptor in guinea pig atrium; format: functional, tissue-based; conditions: Cardiac atrium; summary of the method: as §1
Histamine H2 receptor (Cavia porcellus), sequence (P47747 whole entry): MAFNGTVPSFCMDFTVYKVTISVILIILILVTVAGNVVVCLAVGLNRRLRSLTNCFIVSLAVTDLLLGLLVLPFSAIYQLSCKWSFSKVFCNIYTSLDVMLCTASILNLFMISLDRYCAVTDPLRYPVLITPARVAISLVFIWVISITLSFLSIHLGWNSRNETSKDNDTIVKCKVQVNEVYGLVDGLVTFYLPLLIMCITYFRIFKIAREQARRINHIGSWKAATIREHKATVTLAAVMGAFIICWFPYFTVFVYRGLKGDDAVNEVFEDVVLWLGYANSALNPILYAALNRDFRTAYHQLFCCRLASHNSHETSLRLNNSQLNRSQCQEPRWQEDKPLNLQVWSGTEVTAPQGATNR

[6] = target: Histamine H3 receptor (Cavia porcellus) (UniProt Q9JI35); assay: Binding affinity for guinea pig ileum histamine H3 receptor; format: tissue-based; summary of the method: as §3
[7] = target: Histamine H3 receptor (Mus musculus) (UniProt P58406); assay: In vivo agonistic activity against histamine H3 receptor in mice after peroral administration; format: functional, organism-based
Histamine H3 receptor (Mus musculus), sequence (P58406 whole entry): as the sequence (Q9QYN8 whole entry) above, with T15A, A286T, A290G, R387H, I389V counted along it
Summary of the method: (§5)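 Swiss mice dosed orally with compounds as a methylcellulose suspension; brain histamine turnover assessed from increased (antagonist) or decreased (agonist) cerebral cortex N-methylhistamine level; intrinsic activity from modulation of this metabolite level; at least in triplicate.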

[8] = target: Histamine H3 receptor (Mus musculus) (UniProt P58406); assay: In vivo intrinsic activity against histamine H3 receptor in mice after peroral administration; format: organism-based; summary of the method: as §5
Histamine H3 receptor [9] = target: T1, Histamine H3 receptor; assay: In vitro intrinsic activity against histamine H3 receptor from synaptosomes of rat cerebral cortex; format: subcellular, Brain; summary of the method: as §2
Histamine H3 receptor [10] = target: T1, Histamine H3 receptor; assay: as §4; format: subcellular, Brain; summary of the method: as §2; remark: listed apart in the source

Histamine H1 receptor (Cavia porcellus), sequence (P31389 whole entry): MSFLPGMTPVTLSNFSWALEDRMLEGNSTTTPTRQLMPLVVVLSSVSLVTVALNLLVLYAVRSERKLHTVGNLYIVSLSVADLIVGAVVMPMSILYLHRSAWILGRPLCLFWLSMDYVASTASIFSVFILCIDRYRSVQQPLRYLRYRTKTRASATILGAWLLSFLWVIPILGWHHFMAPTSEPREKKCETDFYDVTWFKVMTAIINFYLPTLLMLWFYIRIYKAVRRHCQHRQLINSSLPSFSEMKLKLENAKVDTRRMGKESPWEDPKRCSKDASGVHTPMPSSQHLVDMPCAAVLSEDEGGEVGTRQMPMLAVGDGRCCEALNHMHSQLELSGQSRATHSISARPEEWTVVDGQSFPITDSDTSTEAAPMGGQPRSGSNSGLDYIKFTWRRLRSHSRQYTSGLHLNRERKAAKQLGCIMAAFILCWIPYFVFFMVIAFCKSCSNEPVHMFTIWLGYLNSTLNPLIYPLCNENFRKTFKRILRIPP

pkB [1] | pKi (Histamine H3 receptor [2]) | pkB [3] | pKi (Histamine H3 receptor [4]) | pkB [5] | Kb [6] | ED50 [7] | Intrinsic activity [8] | Intrinsic activity (Histamine H3 receptor [9]) | pEC50 (Histamine H3 receptor [10]) | Compound
6 | 7.38 | 7.58 | 7.38 | 4.3 | 28 nM | – | – | – | – | CC(C)(C)CC(C)(C)NC(=O)OCCCc1c[nH]cn1
5 | 8.03 | 7.89 | 8.03 | 4.6 | 13 nM | 0.15 mg/kg | 0.6 | 0.25 | – | CC(C)CCCOCCCc1c[nH]cn1
– | – | – | – | – | 6.6 nM | 1 mg/kg | 1 | – | – | N=C(N)SCCc1c[nH]cn1
4.5 | 7.85 | 7.03 | 7.85 | 3.5 | 93 nM | 0.51 mg/kg | 1 | 0.22 | 6.89 | CC(C)CCOCCCc1c[nH]cn1
4.5 | 8.00 | 7.38 | 8.00 | < 4 | 42 nM | 0.29 mg/kg | 1 | 0.55 | 7.35 | CC(C)(C)CCOCCCc1c[nH]cn1
– | 6.86 | 6.64 | 6.86 | – | 228 nM | – | – | – | – | CC(C)COCCCc1c[nH]cn1
3.5 | 7.64 | 7.4 | 7.64 | 3.2 | 40 nM | 0.48 mg/kg | 0.7 | 0.15 | – | CC(C)(C)CNC(=O)OCCCc1c[nH]cn1.O.O=C(O)C(=O)O
< 4.5 | – | 7.39 | – | < 4 | 41 nM | > 10 mg/kg | – | – | – | CC(C)CNC(=O)OCCCc1c[nH]cn1
< 4 | 7.09 | 7.04 | 7.09 | < 4.3 | 91 nM | 15 mg/kg | – | – | – | CC(C)NC(=O)OCCCc1c[nH]cn1.O=CC(=O)/C(O)=C/O
4.8 | – | 7.34 | – | 3.5 | 46 nM | 0.2 mg/kg | 0.4 | – | – | CCC(C)(C)NC(=O)OCCCc1c[nH]cn1
4.2 | – | 7.53 | – | 4.3 | 30 nM | – | – | – | – | CC(C)(C)CCNC(=O)OCCCc1c[nH]cn1.O=CC(=O)/C(O)=C/O
< 4 | – | 7.22 | – | < 4 | 60 nM | 0.9 mg/kg | 0.7 | – | – | CC(C)(C)NC(=O)OCCCc1c[nH]cn1.O=CC(=O)/C(O)=C/O
